Assay results from different studies.
Each line is one published result; the experiments were not run side by side. pIC50: −log10 of the molar value.
Cell line: PC-3
Effect on: cell growth or viability

The pIC50 of O=C(O)C1C(c2ccccc2)C(C(=O)Oc2cc(-c3ccc4c(c3)OCO4)ccc2-c2cncnc2)C1c1ccccc1 (stereo not drawn) is reported as 4.75 (MTT).
For O=C1CCP(=S)(c2ccccc2)CC1, the pIC50 was 5.22 (MTT; 72 h).
O=C1CCc2cc(-c3cccc(OC(=O)[C@H]4[C@H](c5ccccc5)[C@@H](C(=O)O)[C@H]4c4ccccc4)c3)ccc2N1 has a pIC50 of 4.88 (MTT).
For C[S+]([O-])CCCCN=C=S (stereo not drawn), the pIC50 was 4.47 (MTT; 24 h).
For S=P1(C2CCCCC2)CCCCC1, the pIC50 was under 4.00 (MTT; 72 h).
O=[N+]([O-])c1ccc(NCCCCN=C=S)c2nonc12 gave a pIC50 of 5.48 (MTT; 24 h).
The pIC50 of COc1cc(C(=O)c2nc(-c3c[nH]c4cccc(C)c34)c[nH]2)cc(OC)c1OC is reported as 6.33 (MTS; 72 h).
O=C1CCP(=[Se])(c2ccccc2)CC1 gave a pIC50 of under 4.00 (MTT; 72 h).
With COc1cc(C(=O)c2nc(-c3cccc4[nH]ccc34)c(Br)[nH]2)cc(OC)c1OC the pIC50 was under 6.00 (MTS; 72 h).
CC[C@@]1(O)C(=O)OCc2c1cc1n(c2=O)Cc2cc3ccccc3nc2-1 gave a pIC50 of 6.82 (SRB; 48 h).
For N=c1c2c(-c3ccccc3)c(-c3ccccc3)n(Cc3ccccc3)c2ncn1[C@H]1CC[C@H](O)CC1, the pIC50 was 4.96 (CCK-8).
COc1cc(C(=O)c2nc(-c3ccc4ccccc4c3)c[nH]2)cc(OC)c1OC has a pIC50 of 6.41 (MTS; 72 h).
